Measured values reported in ChEMBL document CHEMBL4265954, “Discovery of potent liver-selective stearoyl-CoA desaturase-1 (SCD1) inhibitors, thiazole-4-acetic acid derivatives, for the treatment of diabetes, hepatic steatosis, and obesity” (Eur J Med Chem, 2018).

Assays:
Mus musculus [1] = experiment: Ex vivo inhibition of SCD1 in C57BL/6J mouse eyelid assessed as residual activity at 100 mg/kg, po treated for 24 hrs followed by incubation with [14C]stearoyl-CoA substrate for 30 mins by TLC assay relative to control; type: organism-based
Summary of the method: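 Male 6-week-old C57BL/6J mice dosed orally as a suspension in 0.5% methylcellulose. Liver or eyelid was taken 6 or 24 h later and homogenized in 100 mM Tris-HCl pH 7.4 with 0.25 M sucrose. S9 was obtained at 10,000 × g, 4 °C. S9 was incubated with [14C]stearoyl-CoA, NADH, MgCl2 and cytochrome b5 at room temperature, 10 min for liver and 30 min for eyelid. Lipids were saponified and run on AgNO3 TLC to quantify stearate and oleate. Result is % of vehicle control.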

[2] = Apparent permeability of the compound in human Caco2 cells; type: ADME, cell-based; settings: Caco-2
[3] = Metabolic stability in human liver S9 fraction after 1 hr; type: ADME, subcellular; settings: read-out: Stability
Rattus norvegicus [4] = experiment: Toxicity in Sprague-Dawley rat at 100 mg/kg, po once daily for 2 weeks; type: organism-based; settings: in vivo, 336 h
Summary of the method: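 Male Sprague Dawley rats, 6 weeks old (5 per group), were dosed orally once daily for 2 weeks at 100 or 1000 mg/kg as a suspension in 0.5% methylcellulose; controls received vehicle. Readouts: clinical observations, body weight, food consumption, ophthalmoscopy in week 2, and terminal necropsy, hematology, clinical chemistry, organ weights and histopathology. Plasma levels were measured 24 h post-dose on days 1, 5 and 10.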

[5] = AUC (0 to infinity) in Sprague-Dawley rat at 10 mg/kg, po; type: ADME, organism-based; set-up: dose 10 mg/kg, route oral, time infinity; settings: in vivo
[6] = Cmax in C57BL/6J mouse at 10 mg/kg, po; type: ADME, organism-based; set-up: dose 10 mg/kg, route oral; settings: in vivo
Summary of the method: (§1)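 Two male C57BL/6J mice per route, 10 mg/kg po and 1 mg/kg iv. Plasma concentration–time profiles gave Cmax, tmax, terminal half-life and AUC0-inf. Bioavailability was derived from the po and iv data.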

[7] = AUC (0 to infinity) in C57BL/6J mouse at 10 mg/kg, po; type: ADME, organism-based; set-up: dose 10 mg/kg, time infinity, route oral; settings: in vivo
[8] = Oral bioavailability in C57BL/6J mouse at 10 mg/kg; type: ADME, organism-based; settings: in vivo; summary of the method: as §1
Rattus norvegicus [9] = experiment: Ex vivo inhibition of SCD1 in high sucrose diet Sprague-Dawley rat liver treated orally for 6 hrs followed by incubation with [14C]stearoyl-CoA substrate for 10 mins by TLC assay; type: functional, organism-based
Summary of the method: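 Sprague-Dawley rats on a high sucrose diet, given oral 1 or 10 mg/kg. Liver, epididymal adipose and eyelid were taken 6 h later and homogenized. S9 SCD activity was measured by [14C]stearoyl-CoA conversion to oleate and quantified by AgNO3 TLC imaging. Result is % remaining activity versus control, mean ± SD, n=3.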

Acyl-CoA desaturase 1 = target: T1, Acyl-CoA desaturase 1 (Mus musculus, UniProt P13516); experiment: Inhibition of mouse liver microsome SCD assessed as reduction in [3H]H2O production using stearoyl [9,10-3H]CoA as substrate in presence of NADH incubated for 30 mins by scintillation counting method; type: microsomes
T1 sequence (P13516 whole entry): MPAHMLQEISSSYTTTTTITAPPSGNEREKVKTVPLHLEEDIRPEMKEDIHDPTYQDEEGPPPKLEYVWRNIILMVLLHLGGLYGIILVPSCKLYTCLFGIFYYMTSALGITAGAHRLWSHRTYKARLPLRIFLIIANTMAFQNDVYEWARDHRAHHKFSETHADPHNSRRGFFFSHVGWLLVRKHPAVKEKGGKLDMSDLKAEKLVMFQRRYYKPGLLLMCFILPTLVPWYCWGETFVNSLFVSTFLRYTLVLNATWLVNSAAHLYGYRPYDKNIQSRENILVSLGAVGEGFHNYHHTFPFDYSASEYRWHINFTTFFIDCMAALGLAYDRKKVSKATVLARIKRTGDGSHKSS
Summary of the method: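 Desaturation of [9,10-3H]stearoyl-CoA measured as released [3H]H2O. Water was separated from charcoal-adsorbed substrate by filtration and counted by scintillation. Remaining activity = (compound − background)/(control − background). DMSO wells served as control and pre-stopped wells as background. IC50 was interpolated from the two points bracketing 50%.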

Mus musculus [10] = experiment: Antiobesity activity in high fat diet fed C57BL/6J mouse assessed as reduction in diet-induced body weight gain at 10 mg/kg, po administered as diet mixture for 43 days relative to control; type: functional; set-up: scale not given: the % may be the effect or the level left
Summary of the method: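 C57BL/6J mice, individually housed, fed HFD for one month, then given HFD admixed with drug (0.0040% for 3 mg/kg/day, 0.0133% for 10 mg/kg/day) for 43 days, from 10 to 16 weeks of age. Chow-fed normal group as control. Body weight measured every 3–4 days. Mean ± SD, n=5–8. Dunnett's test versus HFD control.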

[11] = Total clearance in C57BL/6J mouse at 1 mg/kg, iv; type: ADME, organism-based; settings: in vivo
Summary of the method: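 Single intravenous dose of 1 mg/kg, with a parallel oral arm at 10 mg/kg, given to two male animals per species: C57BL/6J mice and Sprague Dawley rats. Total body clearance was derived from the plasma concentration–time profile of the compound.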

[12] = Apparent terminal half life in C57BL/6J mouse at 10 mg/kg, po; type: ADME, organism-based; settings: in vivo, read-out: betat1/2(app) (converted); summary of the method: as §1
Cytochrome P450 2C19 = Cytochrome P450 2C19 (Homo sapiens, UniProt P33261); experiment: Inhibition of CYP2C19 (unknown origin); type: ADME
[13] = Tmax in Sprague-Dawley rat at 10 mg/kg, po; type: ADME, organism-based; settings: in vivo
Summary of the method: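 Two male Sprague-Dawley rats per route, 10 mg/kg po and 1 mg/kg iv. Cmax, tmax, terminal-phase half-life and AUC0-inf were taken from plasma concentration–time curves. Bioavailability was derived from the po and iv data.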

Chain of Cytochrome P450 2C19 (P33261 whole entry): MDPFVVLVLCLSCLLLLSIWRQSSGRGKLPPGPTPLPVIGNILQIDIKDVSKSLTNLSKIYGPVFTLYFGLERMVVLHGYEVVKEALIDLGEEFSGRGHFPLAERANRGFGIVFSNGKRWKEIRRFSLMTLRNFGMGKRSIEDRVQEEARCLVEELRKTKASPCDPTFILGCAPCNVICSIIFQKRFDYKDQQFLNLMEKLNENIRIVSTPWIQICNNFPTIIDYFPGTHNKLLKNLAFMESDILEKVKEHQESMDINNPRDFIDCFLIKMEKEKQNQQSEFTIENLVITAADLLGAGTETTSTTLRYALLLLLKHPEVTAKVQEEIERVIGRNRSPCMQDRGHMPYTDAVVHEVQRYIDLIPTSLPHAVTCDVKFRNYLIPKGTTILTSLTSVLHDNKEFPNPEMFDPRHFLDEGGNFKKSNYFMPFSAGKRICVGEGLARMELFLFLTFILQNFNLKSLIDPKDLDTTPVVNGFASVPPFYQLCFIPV

## CCCCc1ccccc1NCc1ccc(C(=O)Nc2nc(CC(=O)O)cs2)s1
Mus musculus [1]
  Activity: 57%
[2]
  Papp: 43.6 ×10⁻⁶ cm/s
[3]
  remaining at 1 h: 91%
Rattus norvegicus [4]
  Activity: Non-Toxic
[5]
  AUC(0-inf): 16.5 µM·h
[6]
  Cmax: 1700 nM
[7]
  AUC(0-inf): 10.2 µM·h
[8]
  bioavailability: 28%
Rattus norvegicus [9]
  inhibition: Dose-dependent effect
Acyl-CoA desaturase 1
  IC50: 5.4 nM
Mus musculus [10]
  Activity: 6%
[11]
  clearance: 10.2 mL/min/kg
[12]
  half-life: 5.2 h
Cytochrome P450 2C19
  IC50: > 50000 nM
[13]
  Tmax: 0.5 h
